Test results: ChEMBL document CHEMBL2412965, “Macrocyclic biphenyl tetraoxazoles: synthesis, evaluation as G-quadruplex stabilizers and cytotoxic activity” (Bioorg Med Chem, 2013)

Columns and labels:
Homo sapiens [1] = species on record: Homo sapiens; test: Binding affinity to human d(TTAGGG)4 assessed as thermal transition temperature at 20 uM preincubated for 5 mins at 90 degC followed by cooling at room temperature measured after 4 hrs by UV spectrophotometric analysis in presence of 150 mM K+ (reference value: 63.1 degC)
Outline: (§1)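 UV melting of human telomeric d(TTAGGG)4 at 5 μM strand (120 μM nucleotide), with ligand at 20 μM. Before use, DNA was heated 5 min at 90 °C and cooled slowly to room temperature over 4 h. Buffer was 10 mM potassium phosphate, pH 7.5, with KCl added to give 50 mM K+ (32 mM KCl) or 150 mM K+ (132 mM KCl). Absorbance was read at 295 nm in 0.5 °C steps with 1 min equilibration. Ttran was taken from the first-derivative minimum.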

[2] = Cytotoxicity against wild type human KB-3-1 cells after 4 days by MTT assay; assay type: functional, cell-based; conditions: KB 3-1, 96 h
Outline: (§2)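 Cells were grown in suspension in RPMI with 10% heat-inactivated FBS, 2 mM L-glutamine, penicillin and streptomycin at 37 °C, 5% CO2. Drug exposure was continuous for 4 days across a concentration range, with a drug-free control. IC50 came from at least two experiments in six replicate wells.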

Salmonidae [3] = test: Binding affinity to salmon testes duplex DNA assessed as thermal transition temperature at 15 uM preincubated for 5 mins at 90 degC followed by cooling at room temperature measured after 4 hrs by UV spectrophotometric analysis in presence of 150 mM K+ (reference value: 86.1 degC)
Outline: (§3)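 Salmon testes duplex DNA melting with ligand at 15 μM in 1 cm quartz cells. Buffer was 10 mM potassium phosphate, pH 7.5, with KCl added to give 50 mM K+ (32 mM KCl) or 150 mM K+ (132 mM KCl). Absorbance was read at 260 nm, temperature raised in 0.5 °C increments with 1 min equilibration and 5 s averaging. Ttran was taken from the first-derivative maximum.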

Homo sapiens [4] = species on record: Homo sapiens; test: Binding affinity to human d(TTAGGG)4 assessed as thermal transition temperature at 20 uM preincubated for 5 mins at 90 degC followed by cooling at room temperature measured after 4 hrs by UV spectrophotometric analysis in presence of 50 mM K+ (reference value: 55.3 degC); outline: as §1
[5] = Cytotoxicity against human RPMI8402 cells after 4 days by MTT assay; assay type: functional, cell-based; conditions: RPMI 8402, 96 h
Salmonidae [6] = test: Binding affinity to salmon testes duplex DNA assessed as thermal transition temperature at 15 uM preincubated for 5 mins at 90 degC followed by cooling at room temperature measured after 4 hrs by UV spectrophotometric analysis in presence of 50 mM K+ (reference value: 78.2 degC); outline: as §3
[7] = Cytotoxicity against human KBH5.0 cells overexpressing BCRP after 4 days by MTT assay; assay type: functional, cell-based; conditions: KBH5.0 cell, 96 h; outline: as §2
[8] = Cytotoxicity against human KBV1 cells overexpressing MDR1 after 4 days by MTT assay; assay type: functional, cell-based; conditions: KB-V1, 96 h; outline: as §2
Mus musculus = test: Toxicity in athymic nude NCr mouse xenografted with human MDA-MB-435 cells administered as ip for 3 times per week for 4 weeks measured 2 times per week during compound administration; assay type: organism-based; conditions: in vivo, 672 h
MDA-MB-435 = test: Antitumor activity against human MDA-MB-435 cells xenografted in athymic nude NCr mouse assessed as tumor growth inhibition at 14 to 31 mg/kg, ip administered 3 times per week for 3 weeks followed by 42 mg/kg, ip dose for 3 times per week for last 10 days measured 2 times per week during compound administration relative to control; assay type: functional

Row | T (Homo sapiens [1]) | T (Salmonidae [3]) | T (Homo sapiens [4]) | T (Salmonidae [6]) | Compound | IC50 [2] | IC50 [5] | IC50 [7] | IC50 [8] | Activity (Mus musculus) | T/C (MDA-MB-435)
1 | 73.7 °C | 86.7 °C | 63.7 °C | 79.1 °C | CN(C)CC[C@@H]1NC(=O)c2coc(n2)-c2coc(n2)-c2cccc(c2)-c2cccc(c2)-c2nc(co2)-c2nc(co2)CNC1=O | 3.5 µM | 6.5 µM | > 10 µM | > 10 µM | – | –
2 | 64.7 °C | 85.7 °C | 58.1 °C | 77.2 °C | O=C1N[C@@H](Cc2ccccc2)C(=O)NCc2coc(n2)-c2coc(n2)-c2cccc(c2)-c2cccc(c2)-c2nc(co2)-c2nc1co2 | > 10 µM | > 10 µM | > 10 µM | > 10 µM | – | –
3 | 92.2 °C | 86.7 °C | 92.7 °C | 78.2 °C | CC(C)[C@@H]1NC(=O)c2coc(n2)-c2coc(n2)-c2coc(n2)[C@H](CCN(C)C)NC(=O)c2coc(n2)-c2coc(n2)-c2coc1n2 | – | 0.07 µM | 0.03 µM | 5 µM | <= 45 mg kg-1 | 21.6%
4 | – | – | – | – | CC(C)[C@@H]1NC(=O)c2coc(n2)-c2coc(n2)-c2coc(n2)[C@H](C(C)C)NC(=O)c2coc(n2)-c2coc(n2)-c2coc1n2 [HEXAOXAZOLE DIVALINE] | 0.3 µM | 0.41 µM | 0.5 µM | > 10 µM | – | –
5 | 64.2 °C | 86.5 °C | 57.7 °C | 78.3 °C | CC(C)(C)OC(=O)NCC[C@@H]1NC(=O)c2coc(n2)-c2coc(n2)-c2cccc(c2)-c2cccc(c2)-c2nc(co2)-c2nc(co2)CNC1=O | > 10 µM | 3.5 µM | 6 µM | > 10 µM | – | –
6 | 67.3 °C | 86.7 °C | 60.1 °C | 78.2 °C | O=C1CNC(=O)c2coc(n2)-c2coc(n2)-c2cccc(c2)-c2cccc(c2)-c2nc(co2)-c2nc(co2)CN1 | 2.3 µM | 2.5 µM | > 10 µM | > 10 µM | – | –
7 | 91.2 °C | 86.8 °C | 91.2 °C | 78.7 °C | CN(C)CCc1cc2cc(c1)CNC(=O)c1coc(n1)-c1coc(n1)-c1cccc(n1)-c1nc(co1)-c1nc(co1)C(=O)NC2 | 0.04 µM | 0.18 µM | > 10 µM | > 10 µM | – | –
8 | 67.2 °C | 86.2 °C | 61.7 °C | 78.2 °C | CC(C)[C@@H]1NC(=O)c2coc(n2)-c2coc(n2)-c2cccc(c2)-c2cccc(c2)-c2nc(co2)-c2nc(co2)CNC1=O | 5 µM | – | 10 µM | 6.5 µM | – | –
9 | 77.7 °C | 87.1 °C | 68.2 °C | 81.1 °C | NCC[C@@H]1NC(=O)c2coc(n2)-c2coc(n2)-c2cccc(c2)-c2cccc(c2)-c2nc(co2)-c2nc(co2)CNC1=O | 4 µM | 7 µM | > 10 µM | > 10 µM | – | –

Row | Compound | T (Homo sapiens [1]) | T (Salmonidae [3]) | T (Homo sapiens [4]) | T (Salmonidae [6]) | IC50 [2] | IC50 [5] | IC50 [7] | IC50 [8] | Activity (Mus musculus) | T/C (MDA-MB-435)
10 | CC(C)[C@@H]1NC(=O)c2coc(n2)-c2coc(n2)-c2coc(n2)C/C=C/c2coc(n2)-c2coc(n2)-c2coc1n2 | 93.2 °C | 86.2 °C | 92.2 °C | 78.2 °C | – | 0.03 µM | 0.04 µM | 3.3 µM | – | –
